Source: PubChem BioAssay (Johns Hopkins Ion Channel Center)
hERG rescue = shields human hERG channel from block by proarrhythmic agents; activation (rescue from dofetilide block), less the hit threshold, % at 10 µM; CHO-hERG, FluxOR thallium flux, dofetilide IC70 present; actives 0.51% (n = 310,000); AID 1511;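 active means activation above the mean of controls blocked by dofetilide plus 5 SD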;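 further: thallium influx through hERG after potassium depolarization seen as dye fluorescence rise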
KCNK9 inh-1 = inhibitors of human KCNK9 two-pore domain potassium channel. Q9NPC2. HEK293 KCNK9, FluxOR thallium flux fluorescence; active compounds read low. B-score at 10 µM. actives 1.2% (n = 310,000);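 active means ratio B-score over 3 SD below the library mean, with starting fluorescence within 5 SD of its mean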;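 further: negative B-score means less thallium flux so channel inhibition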
Target sequence (Q9NPC2 whole entry, looked up, the tested form may be a part): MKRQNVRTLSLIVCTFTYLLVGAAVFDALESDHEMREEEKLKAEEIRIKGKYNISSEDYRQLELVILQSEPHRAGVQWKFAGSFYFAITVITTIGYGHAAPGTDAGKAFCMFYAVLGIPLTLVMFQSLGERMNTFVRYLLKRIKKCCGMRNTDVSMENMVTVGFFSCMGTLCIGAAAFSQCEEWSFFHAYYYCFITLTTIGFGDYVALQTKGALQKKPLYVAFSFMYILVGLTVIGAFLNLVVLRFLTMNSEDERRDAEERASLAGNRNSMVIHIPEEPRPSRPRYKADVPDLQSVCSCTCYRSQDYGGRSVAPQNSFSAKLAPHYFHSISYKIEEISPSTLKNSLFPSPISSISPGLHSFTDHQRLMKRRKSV
KCNK3 inh = human KCNK3 channel inhibition, primary screen. AID 602410. B-score at 10 µM. actives 0.84% (n = 340,000). CHO-KCNK3 thallium flux, FluxOR fluorescence; active compounds read low;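 active means B-score under library mean minus 4 SD, starting fluorescence ratio at most library mean plus 5 SD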;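 further: more negative B-score means stronger inhibition of thallium flux through KCNK3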
Kir21 block = inhibitors of mouse Kir2.1 inward-rectifier potassium channel | P35561 | HEK293-Kir2.1, FluxOR thallium flux fluorescence; active compounds read low | B-score at 10 µM | actives 0.85% (n = 310,000);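 active means fluorescence ratio B-score at or below minus 3 SD of library scores, with starting-brightness B-score within 2 SD, cut at about -4.2 in these data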;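 further: channel flux triggered by added potassium and thallium sulfate stimulus; B-score of peak minus minimum fluorescence over baseline after thallium stimulus; more negative B-score means stronger Kir2.1 block with less thallium influx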
Target sequence (P35561 whole entry, looked up): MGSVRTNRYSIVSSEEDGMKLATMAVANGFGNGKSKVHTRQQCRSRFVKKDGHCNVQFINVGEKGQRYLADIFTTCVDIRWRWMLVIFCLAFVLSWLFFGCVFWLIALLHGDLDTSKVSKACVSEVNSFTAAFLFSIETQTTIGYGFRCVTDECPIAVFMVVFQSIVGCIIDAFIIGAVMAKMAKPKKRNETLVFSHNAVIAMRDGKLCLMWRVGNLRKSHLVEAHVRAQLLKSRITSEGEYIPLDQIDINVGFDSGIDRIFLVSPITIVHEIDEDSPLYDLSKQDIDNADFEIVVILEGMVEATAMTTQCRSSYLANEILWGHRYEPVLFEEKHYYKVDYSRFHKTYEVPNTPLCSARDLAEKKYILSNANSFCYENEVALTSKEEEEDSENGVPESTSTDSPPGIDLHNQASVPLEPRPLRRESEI
KCNQ1 pot = potentiates or activates the human KCNQ1 potassium channel | P51787 | CHO-K1 KCNQ1, thallium flux FluxOR fluorescence; active compounds read high | B-score at 10 µM | actives 0.35% (n = 310,000) | AID 2648;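 active means fluorescence ratio B-score, a plate-corrected score, at least three library SD, with initial intensity B-score within 5 SD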
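Assay system: CHO-K1 cells stably expressing KCNQ1. Medium: assay buffer for compound exposure, DMSO matched across wells. Timing: 37 °C overnight plating, 90-min dark dye load, 20-min compound pretreatment. Signal: kinetic FluxOR fluorescence, 10 s baseline plus 110 s post-stimulus.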
KCNQ1 block = blocks the human KCNQ1 potassium channel. CHO-K1 KCNQ1, FluxOR thallium flux fluorescence; active compounds read high. B-score at 10 µM. actives 1.3% (n = 310,000). AID 2642;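 active means compounds whose thallium flux B-score, printed positive for inhibition, exceeds three library SD while starting fluorescence stays within three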;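 further: channel opened by potassium depolarization with thallium stimulus after 20 min compound exposure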
hERG ctr = hERG (human) inhibition as Kir2.1 counter-screen; shares compounds with Kir21 block; inhibition, % at 10 µM; hERG-expressing cells, thallium flux; actives 20% (n = 320);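 further: host cells are CHO cells stably expressing hERG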
KCNK9 inh-2 = human KCNK9 off-target activity of Kir2.1 blockers. shares compounds with Kir21 block. KCNK9-expressing cells, ion flux inhibition. inhibition, % at 10 µM. actives 5% (n = 320). AID 2329
Kir21 ephys inh = mouse Kir2.1 inward rectifier channel inhibition; Kir2.1 cells, automated patch-clamp current inhibition; actives 71% (n = 320); shares compounds with Kir21 block; inhibition, % at 25 µM
KCNQ1 inh valid = confirmation of human KCNQ1 potassium channel inhibitors; KCNQ1 cell line, FluxOR thallium flux fluorescence; shares compounds with KCNQ1 block; AID 588353; actives 93% (n = 1,600); inhibition, % at 10 µM;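 active means primary screen active, with duplicate mean exceeding buffer control mean plus 3 SD of buffer wells, cut at about 28% in these data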;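 further: 0% = buffer control ratio and 100% = XE991 inhibitor control ratio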
CHO Tl flux = activity in parental CHO cells lacking KCNQ1. actives 21% (n = 1,600). shares compounds with KCNQ1 block. fluorescence ratio (Tl flux) at 10 µM. parental CHO-K1, FluxOR thallium flux fluorescence ratio; active compounds read low; zero means no signal rise above baseline;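 active means mean of duplicate thallium-flux fluorescence ratios in parental host cells more than 5 SD below the buffer control mean, cut at about 0.38 in these data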;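 further: ratio is peak minus minimum fluorescence divided by baseline fluorescence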
KCNQ1 APC inh = confirmation of human KCNQ1 potassium channel inhibitors by electrophysiology | shares compounds with KCNQ1 block | KCNQ1-CHO cells, automated patch clamp current | calls only at 10 µM | actives 20% (n = 490) | AID 624120;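 active means KCNQ1 current drop exceeding 3 SD of negative control wells, seen in both duplicate runs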;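 further: steady state current during a 2 s step from -80 to +40 mV; negative values mean current inhibition and positive values mean potentiation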
KCNQ2 inh = selectivity of KCNQ1 inhibitors: inhibition of rat KCNQ2 channel | shares compounds with KCNQ1 block | KCNQ2 cells, FluxOR thallium flux fluorescence | inhibition, % at 10 µM | actives 71% (n = 1,600) | AID 651746;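 active means mean percent inhibition of the KCNQ2 thallium signal more than 5 SD above the buffer-only control wells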;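 further: KCNQ2 expressed in CHO cells; 0% = buffer control wells and 100% = XE-991 inhibitor control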
KCNQ1-KCNE1 inh = KCNQ1 inhibitor that also blocks human KCNQ1/KCNE1 channel; shares compounds with KCNQ1 block; KCNQ1/KCNE1 cells, FluxOR thallium flux fluorescence; inhibition, % at 10 µM; actives 77% (n = 1,600); AID 652147;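 active means mean percent inhibition of duplicate wells above the buffer-only control mean plus 3 SD of those controls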;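 further: 0% = buffer only wells and 100% = XE-991 inhibitor control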
KCNK9 inh conf = confirmation of human KCNK9 potassium channel inhibitors; AID 492992; HEK293 KCNK9 cells, FluxOR thallium flux fluorescence; shares compounds with KCNK9 inh-1; inhibition, % at 10 µM; actives 43% (n = 4,900);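 active means thallium signal inhibited by more than 5 SD of the compound-free buffer control wells, on both duplicate plates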;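 further: 0% = assay buffer control wells without compound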
Kir21 sel = tests whether KCNK9 modulators also affect mouse Kir2.1 | AID 492993 | actives 4% (n = 4,900) | Kir2.1 cells, FluxOR thallium flux fluorescence | inhibition, % at 10 µM | shares compounds with KCNK9 inh-1;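 active means thallium signal drop more than 5 SD beyond the mean of the no-compound control wells, seen in both duplicate plates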;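 further: signal is fluorescence rise after thallium addition divided by baseline fluorescence; plate controls were assay buffer only for no effect and full block by chlorpromazine control for full effect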
HEK293 Tl ctr = second counter-screen for KCNK9 modulators: effect in non-induced cells; inhibition, % at 10 µM; actives 40% (n = 4,900); non-induced KCNK9-HEK293, FluxOR thallium flux; shares compounds with KCNK9 inh-1;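 active means thallium signal drop beyond 5 SD of the untreated control mean, on both duplicate plates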;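 further: plate controls were buffer only IC0 wells for no effect and SID17386958 at its maximal inhibitory level for full effect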
KCNK3 confirm = confirmation of human KCNK3 two-pore domain potassium channel inhibitors | shares compounds with KCNK3 inh | CHO-KCNK3 thallium flux, FluxOR fluorescence; 0% buffer, 100% carvedilol maximal block | ratio percent of control, % at 10 µM | actives 99% (n = 2,400) | AID 651638;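 active means ratio percent of control, averaged over triplicates, above buffer control mean plus 5 SD, cut at about 64% in these data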;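 further: ratio is the fluorescence rise from min to max over baseline after thallium stimulus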
KCNK3 noninduced = counter-screen for KCNK3 inhibitors: effect in non-induced cells; shares compounds with KCNK3 inh; non-induced KCNK3 parental cells, FluxOR thallium flux; active compounds read low; thallium flux ratio (lower = more inhibition) at 10 µM; actives 40% (n = 2,400); AID 651747;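 active means thallium flux ratio, averaged over three wells, more than 5 SD below the buffer control mean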;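 further: host cells are CHO cells without KCNK3 induction; ratio is peak minus trough fluorescence over baseline then normalized to buffer controls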
Starred values were filed as active, the others as inactive; i = inactive; . = not tested or not shown. In the library only some 3.7% were active in any assay of this set; here they are far more common. Unless noted, how the calls were made is not given here.

SMILES | hERG rescue | KCNK9 inh-1 | KCNK3 inh | Kir21 block | KCNQ1 pot | KCNQ1 block | KCNQ1 inh valid | CHO Tl flux | KCNQ2 inh | KCNQ1-KCNE1 inh | others
O=C(c1cc(COc2cccc3cnccc23)on1)N1CCCC(CCCO)C1 (stereo not drawn) | -24.1 | i | i | 2.33 | i | 14* | 108.5* | 0.466 | 92.3%* | 44.5%* | KCNQ1 APC inh=i
CN1/C(=C\C(=O)Nc2ccc(Cl)cc2)C(C)(C)c2ccccc21 | -24.0 | -7.15* | i | 0 | i | 10* | 99.0* | 0.487 | 116.0%* | 47.5%* | KCNQ1 APC inh=i
N#CCCSc1nc(N2CCOCC2)c2c(c1C#N)CCCC2 | -16.0 | i | i | -0.86 | i | i | . | . | . | .
CCOc1ccc(N(CC(=O)NCCSCc2ccccc2)S(C)(=O)=O)cc1 | 1.2 | i | i | 2.9 | i | i | . | . | . | .
COc1ccc(CN2CCCC(C(=O)c3ccc4c(c3)OCO4)C2)c(F)c1 (stereo not drawn) | -8.9 | i | i | -6.43* | i | i | . | . | . | . | hERG ctr=46.0%*;KCNK9 inh-2=i;Kir21 ephys inh=23.3%*;KCNK9 inh conf=i;Kir21 sel=i;HEK293 Tl ctr=i
CC(CCc1ccco1)NC(=O)c1cccc2c1C(=O)N(C1CCCCC1)C2 (stereo not drawn) | -14.6 | i | i | -0.21 | i | i | . | . | . | .
O=C(Nc1ncc([N+](=O)[O-])s1)c1ccc2c(c1)OCO2 | -6.5 | i | i | 0.54 | i | i | . | . | . | .
CCn1c(/C=C/c2ccc(O)c(O)c2)nc2ccccc2c1=O | -17.0 | i | i | -2.87 | i | 7* | 30.5* | 0.52 | i | i
c1ccc(Cn2nnnc2C(c2cccnc2)N2CCN(C3CCCCC3)CC2)cc1 (stereo not drawn) | -11.5 | i | i | -0.99 | i | 8* | 39.0* | 0.474 | 64.0%* | 37.5%*
CC(C)Oc1cccc(C(=O)C2CCCN(C(=O)c3noc4c3CCCC4)C2)c1 (stereo not drawn) | -6.5 | i | i | -0.14 | i | i | . | . | . | . | KCNK9 inh conf=i;Kir21 sel=i;HEK293 Tl ctr=i
Cc1c(NC(=O)COC(=O)c2ccc(Br)o2)c(=O)n(-c2ccccc2)n1C | -8.8 | i | i | 1.76 | i | i | . | . | . | . | hERG ctr=i;KCNK9 inh-2=i;Kir21 ephys inh=i
CC(C)CC(O)(c1ccccc1)C(CN1CCOCC1)c1ccccc1 (stereo not drawn) | -5.7 | i | i | 0.93 | i | i | . | . | . | .
c1ccc(CNc2c3ccccc3nc3ccccc23)cc1 | -24.3 | i | i | -8.29* | i | 8* | 39.0* | 0.41 | 66.0%* | 48.5%* | hERG ctr=70.0%*;KCNK9 inh-2=i;Kir21 ephys inh=15.5%*
Cc1ccc(NC(=O)N2CCCCCC2)c(C)c1 | -8.2 | i | i | -1.73 | i | i | . | . | . | .
O=C(N/N=C/c1cccc(Oc2ccccc2)c1)c1cccc(O)c1 | -27.3 | i | -12.9* | -8.12* | i | i | . | . | . | . | hERG ctr=i;KCNK9 inh-2=i;Kir21 ephys inh=41.2%*;KCNK3 confirm=131.0*;KCNK3 noninduced=0.12*
CCOC(=O)c1sc(N(Cc2ccccc2)C(=O)CCl)nc1C | -14.4 | i | i | -0.53 | i | i | . | . | . | .
COc1ccc(O)c(C(=O)c2cc(C(=O)NCCc3ccccc3)c(=O)n(CCc3ccccc3)c2)c1 | -5.6 | i | i | -0.02 | i | i | . | . | . | . | KCNK9 inh conf=i;Kir21 sel=i;HEK293 Tl ctr=i
FC(F)(F)c1nc(SCc2ccc(Cl)cc2Cl)n[nH]1 | -18.4 | i | i | 1.08 | i | 6* | 0.0 | 0.476 | i | i
Cc1ccc(S(=O)(=O)/N=C2/NC(=O)/C(=C/c3ccccc3)S2)cc1 | -8.7 | i | i | -0.16 | i | i | . | . | . | . | KCNK9 inh conf=i;Kir21 sel=i;HEK293 Tl ctr=i
O=C(c1ccco1)N(CCC(c1ccccc1)c1ccco1)Cc1ccco1 (stereo not drawn) | -19.3 | -8.2* | i | -6.13* | i | i | . | . | . | . | hERG ctr=i;KCNK9 inh-2=48.0%*;Kir21 ephys inh=i;KCNK9 inh conf=40.0%*;Kir21 sel=i;HEK293 Tl ctr=36.5%*
CSCc1ccc(C(=O)N2CCCC(Nc3ccc(F)cc3)C2)o1 (stereo not drawn) | -15.0 | i | i | -5.72* | i | i | . | . | . | . | hERG ctr=i;KCNK9 inh-2=i;Kir21 ephys inh=28.7%*;KCNK9 inh conf=i;Kir21 sel=33.0%*;HEK293 Tl ctr=i
